Reference: ChEMBL document CHEMBL1629577, “Activity of T-705 in a hamster model of yellow fever virus infection in comparison with that of a chemically related compound, T-1106” (Antimicrob Agents Chemother, 2009)
The source made the active and inactive calls. No cut-off for these calls is given here.

How the values were obtained:
Yellow fever virus [1] = test: Antiviral activity against 10^2 CCID50 Yellow fever virus Jimenez infected in syrian golden hamster assessed as reduction in viral titer in liver at 32 mg/kg/day administered twice daily for 8 days started 6 days post infection by quantitative RT-PCR analysis; type: functional
[2] = Cytotoxicity against African green monkey Vero cells by luciferase-based cell viability assay; conditions: chlorocebus sabaeus
Outline: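 Uninfected Vero cells exposed to compound were assayed for ATP content by luminescence (Cell-Titer Glo) to derive the CC50.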

Yellow fever virus [3] = test: Antiviral activity against 10^2 CCID50 Yellow fever virus Jimenez infected in syrian golden hamster assessed as mean day of death […] at 10 mg/kg/day, po administered twice daily for 8 days started 4 hrs prior to viral infection relative to control; type: functional
Yellow fever virus [4] = test: Antiviral activity against 10^2 CCID50 Yellow fever virus Jimenez infected in syrian golden hamster assessed as mean day of death […] at 32 mg/kg/day, po administered twice daily for 8 days started 4 hrs prior to viral infection relative to control; type: functional
Yellow fever virus [5] = test: Antiviral activity against 10^2 CCID50 Yellow fever virus Jimenez infected in syrian golden hamster assessed as serum ALT level at 32 mg/kg/day, po administered twice daily for 8 days started 4 hrs prior to viral infection; type: functional
Yellow fever virus [6] = test: Antiviral activity against Yellow fever virus 17D infected in African green monkey Vero cells assessed as inhibition of virus induced cytopathic effect […] by NR dye uptake assay; type: functional, cell-based
[7] = Selectivity index, ratio of CC50 for African green monkey vero cells to EC90 for Yellow fever virus 17D; type: toxicity, cell-based; conditions: read-out: Selectivity Index
Outline: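 SI was calculated as the CC50 in uninfected Vero cells divided by the EC90 from the YFV 17D virus yield reduction assay in Vero cells.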

Syrian golden hamster [8] = test: Toxicity in syrian golden hamster infected with 10^2 CCID50 Yellow fever virus Jimenez assessed as weight change at 32 mg/kg/day, po administered twice daily for 8 days started 4 hrs prior to viral infection relative to control; type: organism-based, Mesocricetus auratus; design: route oral; conditions: in vivo
Yellow fever virus [9] = test: Antiviral activity against Yellow fever virus 17D infected in African green monkey Vero cells assessed as inhibition of virus induced cytopathic effect by microscopic analysis; type: functional, cell-based
Yellow fever virus [10] = test: Antiviral activity against Yellow fever virus 17D infected in African green monkey Vero cells assessed as inhibition of virus induced cytopathic effect by luciferase reporter gene assay; type: functional, cell-based
Yellow fever virus [11] = test: Antiviral activity against Yellow fever virus 17D infected in African green monkey Vero cells assessed as reduction in virus yield; type: functional
Outline: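 Virus yield reduction in Vero cells infected with YFV 17D after compound exposure, with progeny virus titred by CCID50. The EC90 was averaged over separate experiments.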

Yellow fever virus [12] = test: Antiviral activity against Yellow fever virus 17D infected in African green monkey Vero cells assessed as time required for inhibition of viral replication at 6400 uM up to 12 hrs post-viral infection; type: functional, cell-based
Yellow fever virus [13] = test: Antiviral activity against 10^2 CCID50 Yellow fever virus Jimenez infected in syrian golden hamster assessed as serum survival of animal at 32 mg/kg/day, po administered twice daily for 8 days started 4 hrs prior to viral infection; type: functional, organism-based
Syrian golden hamster [14] = test: Toxicity in syrian golden hamster infected with 10^2 CCID50 Yellow fever virus Jimenez assessed as weight change at 400 mg/kg/day, po administered twice daily for 8 days started 4 hrs prior to viral infection relative to control; type: organism-based, Mesocricetus auratus; design: route oral; conditions: in vivo
Syrian golden hamster [15] = test: Toxicity in syrian golden hamster infected with 10^2 CCID50 Yellow fever virus assessed as weight change in non surviving animals at 400 mg/kg/day, po BID administered for 8 days started 5 days post viral challenge; type: organism-based, Mesocricetus auratus; design: route oral; conditions: in vivo
Syrian golden hamster [16] = test: Toxicity in syrian golden hamster infected with 10^2 CCID50 Yellow fever virus Jimenez assessed as weight change at 400 mg/kg/day, po administered twice daily for 8 days started 2 day post viral infection; type: organism-based, Mesocricetus auratus; design: route oral; conditions: in vivo
Syrian golden hamster [17] = test: Toxicity in syrian golden hamster infected with 10^2 CCID50 Yellow fever virus assessed as weight change in surviving animals at 400 mg/kg/day, po BID administered for 8 days started 5 days post viral challenge; type: organism-based, Mesocricetus auratus; design: route oral; conditions: in vivo
Syrian golden hamster [18] = test: Toxicity in syrian golden hamster infected with 10^2 CCID50 Yellow fever virus assessed as weight change in surviving animals at 400 mg/kg/day, po BID administered for 8 days started 4 days post viral challenge; type: organism-based, Mesocricetus auratus; design: route oral; conditions: in vivo
Syrian golden hamster [19] = test: Toxicity in syrian golden hamster infected with 10^2 CCID50 Yellow fever virus Jimenez assessed as weight change at 400 mg/kg/day, po administered twice daily for 8 days started 5 day post viral infection; type: organism-based, Mesocricetus auratus; design: route oral; conditions: in vivo
Syrian golden hamster [20] = test: Toxicity in syrian golden hamster infected with 10^2 CCID50 Yellow fever virus Jimenez assessed as weight change at 400 mg/kg/day, po administered twice daily for 8 days started 3 day post viral infection; type: organism-based, Mesocricetus auratus; design: route oral; conditions: in vivo
Syrian golden hamster [21] = test: Toxicity in syrian golden hamster infected with 10^2 CCID50 Yellow fever virus assessed as weight change in non surviving animals at 400 mg/kg/day, po BID administered for 8 days started 4 days post viral challenge; type: organism-based, Mesocricetus auratus; design: route oral; conditions: in vivo
Syrian golden hamster [22] = test: Toxicity in syrian golden hamster infected with 10^2 CCID50 Yellow fever virus Jimenez assessed as weight change at 100 mg/kg/day, po administered twice daily for 8 days started 4 hrs prior to viral infection; type: organism-based, Mesocricetus auratus; design: route oral; conditions: in vivo
Syrian golden hamster [23] = test: Toxicity in syrian golden hamster infected with 10^2 CCID50 Yellow fever virus Jimenez assessed as weight change at 200 mg/kg/day, po administered twice daily for 8 days started 4 hrs prior to viral infection relative to control; type: organism-based, Mesocricetus auratus; design: route oral; conditions: in vivo
Syrian golden hamster [24] = test: Toxicity in syrian golden hamster infected with 10^2 CCID50 Yellow fever virus Jimenez assessed as weight change at 400 mg/kg/day, po administered twice daily for 8 days started 1 day post viral infection; type: organism-based, Mesocricetus auratus; design: route oral; conditions: in vivo
Syrian golden hamster [25] = test: Toxicity in syrian golden hamster assessed as number of animals alive at 400 mg/kg/day, po BID administered for 8 days; type: organism-based, Mesocricetus auratus; design: route oral; conditions: in vivo, 192 h
Outline: (§1)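 Uninfected toxicity-control hamsters, three per group, were dosed p.o. in 0.4% carboxymethyl cellulose twice daily, 12 h apart, for 8 days. Deaths were recorded daily. Body weights were taken at 0, 3 and 6 dpi.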

Syrian golden hamster [26] = test: Toxicity in syrian golden hamster assessed as weight change at 400 mg/kg/day, po BID administered for 8 days; type: organism-based, Mesocricetus auratus; design: route oral; conditions: in vivo, 192 h; outline: as §1
Syrian golden hamster [27] = test: Toxicity in syrian golden hamster infected with 10^2 CCID50 Yellow fever virus Jimenez assessed as weight change at 400 mg/kg/day, po administered twice daily for 8 days started 4 day post viral infection; type: organism-based, Mesocricetus auratus; design: route oral; conditions: in vivo
Syrian golden hamster [28] = test: Toxicity in syrian golden hamster infected with 10^2 CCID50 Yellow fever virus Jimenez assessed as weight change at 10 mg/kg/day, po administered twice daily for 8 days started 4 hrs prior to viral infection relative to control; type: organism-based, Mesocricetus auratus; design: route oral; conditions: in vivo
Yellow fever virus [29] = test: Antiviral activity against 10^2 CCID50 Yellow fever virus Jimenez infected in syrian golden hamster assessed as mean day of death […] at 50 mg/kg/day, po administered twice daily for 8 days started 4 hrs prior to viral infection relative to control; type: functional
Yellow fever virus [30] = test: Antiviral activity against 10^2 CCID50 Yellow fever virus Jimenez infected in syrian golden hamster assessed as serum survival of animal at 50 mg/kg/day, po administered twice daily for 8 days started 4 hrs prior to viral infection; type: functional, organism-based
Yellow fever virus [31] = test: Antiviral activity against 10^2 CCID50 Yellow fever virus Jimenez infected in syrian golden hamster assessed as serum ALT level at 10 mg/kg/day, po administered twice daily for 8 days started 4 hrs prior to viral infection; type: functional

Compound: NC(=O)c1nccn([C@@H]2O[C@H](CO)[C@@H](O)[C@H]2O)c1=O
- Activity (Yellow fever virus [1]): 85 IU/L
- CC50 [2]: > 4000 µM
- Time (Yellow fever virus [3]): 8 days
- Time (Yellow fever virus [4]): >21 days
- Activity (Yellow fever virus [5]): 154 IU/L
- EC50 (Yellow fever virus [6]): 1800 µM
- selectivity ratio [7]: > 3.6
- Activity (Syrian golden hamster [8]): 0.2 g
- EC50 (Yellow fever virus [9]): 1080 µM
- EC50 (Yellow fever virus [10]): 2630 µM
- EC90 (Yellow fever virus [11]): 1110 µM
- Activity (Yellow fever virus [12]): Active
- Activity (Yellow fever virus [13]): Active

Compound: NC(=O)c1nc(F)c[nH]c1=O [FAVIPIRAVIR]
- Activity (Syrian golden hamster [14]): 5.2 g
- Activity (Syrian golden hamster [15]): -7.3 g
- Activity (Syrian golden hamster [16]): 0 g
- Activity (Syrian golden hamster [17]): -2.8 g
- CC50 [2]: > 6370 µM
- Activity (Syrian golden hamster [18]): 2.2 g
- Activity (Syrian golden hamster [19]): -4.5 g
- Activity (Syrian golden hamster [20]): -4.1 g
- selectivity ratio [7]: > 19
- Activity (Syrian golden hamster [21]): -18.5 g
- Activity (Syrian golden hamster [22]): -2.9 g
- Activity (Syrian golden hamster [23]): 2.2 g
- Activity (Syrian golden hamster [24]): -0.3 g
- Activity (Syrian golden hamster [25]): Non-toxic
- Activity (Syrian golden hamster [26]): 5.3 g
- Activity (Syrian golden hamster [27]): -3 g

Compound: NC(=O)c1ncn([C@@H]2O[C@H](CO)[C@@H](O)[C@H]2O)n1 [RIBAVIRIN]
- Activity (Syrian golden hamster [28]): 2.4 g
- CC50 [2]: > 4100 µM
- Time (Yellow fever virus [29]): >21 days
- Activity (Yellow fever virus [30]): Active
- selectivity ratio [7]: > 6
- EC50 (Yellow fever virus [9]): 28 µM
- EC90 (Yellow fever virus [11]): 690 µM
- Activity (Yellow fever virus [31]): 103 IU/L
